This sample holds only a part of the variants without activity.
B1: tRNA (parent)
chain: GUUCCGUUGGCGUAAUGGUAACGCGUCUCCCUCCUAAGGAGAAGACUGCGGGUUCGAGUCCCGUACGGAACG

Variants of: B1
Assay: yeast fitness relative to wild type (ratio to wild type); higher = fitter; tRNA-Arg(CCU), competitive growth, 37 C, YPD
How it was run: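 Changes in genotype frequencies gave Darwinian fitness relative to wild type. Frequencies were read by 100-nucleotide paired-end sequencing of gene amplicons before and after pooled Saccharomyces cerevisiae strains, carrying tRNA-Arg(CCU) gene variants at the native locus, were competed in YPD at 37°C for 24 hours in six replicates. A genotype was kept only with ≥ 100 starting reads, and estimates < 0.5 were set to 0.5.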

| Variant | yeast fitness |
| --- | --- |
| GUUCCGUUGGCGUGAUGGUUACGCGUCUCCCUCCUUAGGAGAAGACUGCGCCUUCGAGUUCCGUACAGAACG [A14G A20U A36U G51C G52C C60U G67A] | ≤ 0.5 |
| GUUCCGUUGGCGUGAUGGUCACGCGUCUCCCUACUAAGGAGAAGACUGCGGGUUCGAGUCCCGUACGGAGCG [A14G A20C C33A A70G] | ≤ 0.5 |
| GUUCCGUUGGCGUGAUGGUCACGCGUCUCCCUCCUAAGGAGAAGACUGCGGGUUCGAGUCCCGUACCGAACG [A14G A20C G67C] | 0.534 |
| GUUCCGUUGGCGUGAUGGUACCGCGUCUCCCUCCUCAGGAGAUGACUGCGGGUUCGAGUCCCGUACGGAACG [A14G A21C A36C A43U] | ≤ 0.5 |
| GUUCCGUUGGCGUGAUGGUAAGGCGUCUCCCUCCAAAGGAGAAGACUGCGGGUUCGAGUCCCGUACGGAACG [A14G C22G U35A] | 0.61 |
| GUUCCGUUGGCGUGAUGGUAACGCGUCUCCCUCCUAAGGAGCAGACUGCGGGUUCGAGUCCAGUACGGAACG [A14G A42C C62A] | ≤ 0.5 |
| GUUCCGUUGGCGUGAUGGUAUCGCGUCUCCCUCCUAAGGAGAAGACUGCGGGUUCGAGUCCGGUACGGAACG [A14G A21U C62G] | ≤ 0.5 |
| GUUCCGUUGGCGUGAUGGUAACGCGUCUCCCUCCUAAGGAGACGACUGCGGGUUCGAGUCCCGUACGGAACG [A14G A43C] | 0.823 |
| GUUCCGUUGGCGUGAUGGUAACGCGUCUCCCUCCUAAGGAGAUGACUGCGGGUUCGAGUCCCGUACGGAACG [A14G A43U] | 0.803 |
| GUUCCGUUGGCGUGAUGGUAACGCGUCUCCCUCCUAAGGAGAAGCCUGCGGGUUCGAGUCCCGUACGGAACG [A14G A45C] | 0.718 |
| GUUCCGUUGGCGUGAUGGUAUCGCGUCUCACUCCUUAGGAGAAGACUGCGGGUUCGAGUUCCGUACGGCACG [A14G A21U C30A A36U C60U A69C] | ≤ 0.5 |
| GUUCCGUUGGCGUGAUGGUAACGCGUCUCCCUCCUAAGGUGAAGACUGCGGGUUCGAGUCCCGUCCGGAACG [A14G A40U A65C] | 0.533 |
| GUUCCGUUGGCGUGAUGGUAACGCGUCUCCCUCCUAAGGAGGAGACUGCGCGUUCGAGUCCCGUACGGAACG [A14G A42G G51C] | ≤ 0.5 |
| GUUCCGUUGGCGUGAUGGUAACGCGUCUCCCUCCUACGGAGAAGACUGCGGGUUCGAGUCCCGUACGGACCG [A14G A37C A70C] | 0.624 |
| GUUCCGUUGGCGUGAUGGUAACGCGUCUCCCUCCUUAGGAGAAGACUGCAGGUUCGAGUCCGGUACGGAACG [A14G A36U G50A C62G] | ≤ 0.5 |
| GUUCCGUUGGCGUGAUGGUAACGCGUCUCCCUCCUAAGGAGAAGCCUGCGGGUUCGAAUCCCGUACGGAACG [A14G A45C G58A] | 0.622 |
| GUUCCGUUGGCGUGUUGGUAACGCGUCUCCCGCGUAAGGAGAAGACCGCGGGUUCGAGUCCCCUACGGAACG [A14G A15U U32G C34G U47C G63C] | ≤ 0.5 |
| GUUCCGUUGGCGUGAUGGUCACGCGUCUCUCUCCUAAGGAGAAGACUGCGGGUUCGAGUCCCGUAUGGAACG [A14G A20C C30U C66U] | ≤ 0.5 |
| GUUCCGUUGGCGUGAUGGUAACGCGUCUCCCUCCUAAGGAGAAGACUGCGGGUUCGAGUCCCGUACGGUACG [A14G A69U] | 0.921 |

| Variant | yeast fitness |
| --- | --- |
| GUUCCGUUGGCGUGAUGGUAACGCGUCUCCCUCCUAAGGAGAAGACUGCGGGUUCGAGUCCCGUACGGGACG [A14G A69G] | 0.821 |
| GUUCCGUUGGCGUGAUGGUAACGCGUCUCCCUCCUAAGGAGACGGCUGCAGGUUCGAGUCCCGUACGGAACG [A14G A43C A45G G50A] | ≤ 0.5 |
| GUUCCGUUGGCGUGAUGGUACCGCGUCUCCCUCCAAAGGAGAGGACUGCGGGUUCGAGUCCCGUACGGAACG [A14G A21C U35A A43G] | ≤ 0.5 |
| GUUCCGUUGGCGUGAUGGUAAUGCGUCUCCCUCCUAGGGAGAAGACUGCGGGUUCGAGUCCCGUACGGACCG [A14G C22U A37G A70C] | ≤ 0.5 |
| GUUCCGUUGGCGUGAUGGUAACGCGUCUCCCUCCUAAGGAGUAGCCUGCGGGUUCGAGACCCGUACGGAACG [A14G A42U A45C U59A] | ≤ 0.5 |
| GUUCCGUUGGCGUGAUGGUAACGCGUCUCCCUCCUAAGGAGUAGACUGCGGGUUCGAGUCCCGUACGCAACG [A14G A42U G68C] | ≤ 0.5 |
| GUUCCGUUGGCGUGAUGGUAACGCGUCUCCCUCCUUAGAAGAAGACUGCGGGUUCGAGUGCCGUACGGAACG [A14G A36U G39A C60G] | ≤ 0.5 |
| GUUCCGUUGGCGUGAUGGUAGCGCGUCUCCCUCCUAAGGAGAAGACUGCGGGUUCGAGUCCCGUACAGAACG [A14G A21G G67A] | 0.63 |
| GUUCCGUUGGCGUGAUGGUAACGCGUCUCCCUCCUAAGGAGAAGACUGCGGGUUCGAGUCCCGUACGGUCCG [A14G A69U A70C] | 0.726 |
| GUUCCGUUGGCGUGAUGGUAACGCGUCUCCCUCCUAAGGAGGAGAGUGCGGGUUCGGGUCCCGUACGGAACG [A14G A42G C46G A57G] | ≤ 0.5 |
| GUUCCGUUGGCGUGAUGGUAACGCGUCUCCCUCCUCAGGAGAAGACUGCGGGUUCGAGUCCCGUACGGAACG [A14G A36C] | 0.561 |
| GUUCCGUUGGCGUGAUGGUAACGCGUCUCCCUCCUUAGGAGAAGACUGCGGGUUCGAGUCCCGUACGGAACG [A14G A36U] | 0.658 |
| GUUCCGUUGGCGUGAUGGUAACGCGUCUCCCUCCUAAGGUGAAGACUGCGGGUUAGAGUCCCGUACGUAACG [A14G A40U C55A G68U] | ≤ 0.5 |
| GUUCCGUUGGCGUGAUGGUAACGCGUCUCCCUCCUAAGGAGAAGACUGCGGGUUCGAGUCCCGUACGGAUCG [A14G A70U] | 0.662 |
| GUUCCGUUGGCGUGAUGGUCACGCGUCUCCCUCCUAAGGCGAAGGAUGCGGGUUCGAGUCCCGUACGGAACG [A14G A20C A40C A45G C46A] | ≤ 0.5 |
| GUUCCGUUGGCGUGUUGGUAACGCGUCUCCCUCCUAAGGAGAAGACUGCGGGCUCGAGUCCCGUACGGUACG [A14G A15U U53C A69U] | 0.599 |
| GUUCCGUUGGCGUGAUGGUAACGCGUCUCCCUCCUAAGGUGAAGAGUGCCGGUUCGUGUCCCGUACGGAACG [A14G A40U C46G G50C A57U] | ≤ 0.5 |
| GUUCCGUUGGCGUGAUGGUAGCGCGUCUCCCUUCUAAGGAGACGACUGCGGGUUCGAGUCCCGUACGGAACG [A14G A21G C33U A43C] | ≤ 0.5 |
| GUUCCGUUGGCGUGAUGGUAACGCGUCUCCCUCCUAAGGAGAAGACUGCGGGUUCGCGUCCUGUACGGAACG [A14G A57C C62U] | ≤ 0.5 |
